The source of these data is ChEMBL document CHEMBL4261483, “Synthesis and biological evaluation of memantine nitrates as a potential treatment for neurodegenerative diseases” (Medchemcomm, 2017).

Activity calls are given as the source filed them. No cut-off for these calls is given here.

Data set [1] has as its system Cerebellar granule neurone. As to the kind of experiment: Neuroprotective activity against glutamate-induced excitotoxicity in mouse primary cerebellar granule neurons assessed as increase in cell viability preincubated for 2 hrs followed by glutamate challenge measured after 24 hrs by MTT assay. Type of data set: functional.
For data set [2], the system named is Cerebellar granule neurone. Description: Neuroprotective activity against glutamate-induced excitotoxicity in mouse primary cerebellar granule neurons assessed as increase in cell viability up to 10 uM preincubated for 2 hrs followed by glutamate challenge measured after 24 hrs by MTT assay. Type of data set: functional.
In data set [3] the test system is Cerebellar granule neurone. Description: Cytotoxicity against mouse primary cerebellar granule neurons assessed as decrease in cell viability at 100 uM after 24 hrs by MTT assay. For orientation: Tetrazolium dyes change colour on reduction, which living cells bring about.
Data set [4] has as its system Aorta. As to the kind of experiment: Vasodilating activity in Sprague-Dawley rat aortic ring precontracted with phenylephrine in presence of endothelium. It counts as functional, tissue-based. As to conditions: for EC50: Rattus norvegicus, Sprague-Dawley, Aorta.
In data set [5] the test system is Aorta. As to the kind of experiment: Vasodilating activity in Sprague-Dawley rat aortic ring precontracted with phenylephrine in absence of endothelium. Type of data set: functional, tissue-based. As to conditions: for EC50: Rattus norvegicus, Sprague-Dawley, Aorta.
The subject of data set [6] is Cerebellar granule neurone. As to the kind of experiment: Neuroprotective activity against glutamate-induced excitotoxicity in mouse primary cerebellar granule neurons assessed as increase in cell viability at 1 uM preincubated for 2 hrs followed by glutamate challenge measured after 24 hrs by MTT assay. Type of data set: functional.
In data set [7] the test system is Cortical neurone. As to the kind of experiment: Neuroprotective activity in rat cortical neurons assessed as inhibition of glutamate-induced decrease in mitochondrial membrane potential at 5 uM preincubated for 2 hrs followed by glutamate challenge measured after 12 hrs by JC1 staining-based fluorescence assay. It counts as functional, cell-based. In outline: (§1)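 Cortical neurons given compound for 2 h, then 200 μM glutamate for 12 h without compound removal. Fluorescence read at 488 nm excitation with dual emission at 529/590 nm.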

Data set [8] concerns Cortical neurone. Description: Neuroprotective activity against glutamate-induced neuronal damage in rat cortical neurons assessed as decrease in formation of hydroxy radicals at 5 uM preincubated for 2 hrs followed by glutamate challenge measured after 12 hrs by HPF dye-based fluorescence assay. It counts as functional, cell-based. The gist of the method: (§2)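 Cortical neurons pretreated 2 h with compound, then exposed to 200 μM glutamate for 12 h in its presence. Probes added for a further 30 min: H2DCF-DA 5 μM (H2O2), HPF 10 μM (·OH), DHE 5 μM (superoxide), DAF-FM 5 μM (NO), DHR123 10 μM (peroxynitrite). Intracellular fluorescence measured.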

For data set [9], the system named is Cortical neurone. Description: Neuroprotective activity against glutamate-induced neuronal damage in rat cortical neurons assessed as increase in cell viability at 5 uM preincubated for 2 hrs followed by glutamate challenge measured after 24 hrs by […]/propidium iodide staining-based inverted fluorescence microscopic method. Type of data set: functional. In outline:
(§3)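 Rat primary cortical neurons given compound for 2 h, then 200 μM glutamate for 24 h in its presence. Viability by FDA/PI double staining, with live cells green (FDA) and dead cells red (PI), scored from fluorescence images. Memantine 5 μM used as positive control.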

The subject of data set [10] is Cortical neurone. As to the kind of experiment: Neuroprotective activity against glutamate-induced neuronal damage in rat cortical neurons assessed as decrease in formation of peroxynitrite at 5 uM preincubated for 2 hrs followed by glutamate challenge measured after 12 hrs by DHR123 dye-based fluorescence assay. Type of data set: functional, cell-based. The gist of the method:
as §2

Data set [11] relates to Cortical neurone. As to the kind of experiment: Neuroprotective activity against glutamate-induced neuronal damage in rat cortical neurons assessed as decrease in formation of superoxide anions at 5 uM preincubated for 2 hrs followed by glutamate challenge measured after 12 hrs by DHE dye-based fluorescence assay. It counts as functional, cell-based. The gist of the method:
as §2

Data set [12] has as its system Cortical neurone. As to the kind of experiment: Neuroprotective activity against glutamate-induced neuronal damage in rat cortical neurons assessed as decrease in intracellular calcium influx at 5 uM preincubated for 5 min followed by glutamate challenge measured over 280 secs by Fluo-3/AM dye-based fluorescence assay. Type of data set: functional, cell-based. The gist of the method:
(§4)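 Cortical neurons loaded with Fluo-3/AM (5 μM) for 30 min at 37 °C, then held in HBSS for 30 min at room temperature. Dye washed out, compound applied for 5 min, and cells imaged with a 20× objective to follow calcium influx.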
For orientation: A change in cytosolic calcium serves as a functional read-out for many receptors and channels.

Data set [13] concerns Cortical neurone. Description: Neuroprotective activity against glutamate-induced neuronal damage in rat cortical neurons assessed as decrease in H2O2 formation at 5 uM preincubated for 2 hrs followed by glutamate challenge measured after 12 hrs by H2DCF-DA dye-based fluorescence assay. It counts as functional, cell-based. The gist of the method:
as §2

For data set [14], the system named is Cortical neurone. Description: Neuroprotective activity against glutamate-induced neuronal damage in rat cortical neurons assessed as decrease in formation of nitric oxide at 5 uM preincubated for 2 hrs followed by glutamate challenge measured after 12 hrs by DAF-FM dye-based fluorescence assay. Type of data set: functional, cell-based. The gist of the method: as §2

The test system of data set [15] is Cortical neurone. As to the kind of experiment: Neuroprotective activity against glutamate-induced neuronal damage in rat cortical neurons assessed as decrease in formation of peroxynitrite preincubated for 2 hrs followed by glutamate challenge measured after 12 hrs by DHR123 dye-based fluorescence assay. It counts as functional, cell-based. In outline:
as §2

The subject of data set [16] is Cortical neurone. Description: Neuroprotective activity against glutamate-induced neuronal damage in rat cortical neurons assessed as decrease in formation of hydroxy radicals preincubated for 2 hrs followed by glutamate challenge measured after 12 hrs by HPF dye-based fluorescence assay. Type of data set: functional, cell-based. In outline:
as §2

The test system of data set [17] is Cortical neurone. As to the kind of experiment: Neuroprotective activity against glutamate-induced neuronal damage in rat cortical neurons assessed as decrease in intracellular calcium influx at 15 uM preincubated for 5 min followed by glutamate challenge measured over 280 secs by Fluo-3/AM dye-based fluorescence assay. Type of data set: functional, cell-based. The gist of the method: as §4

In data set [18] the test system is Cortical neurone. Description: Neuroprotective activity against glutamate-induced neuronal damage in rat cortical neurons assessed as decrease in H2O2 formation preincubated for 2 hrs followed by glutamate challenge measured after 12 hrs by H2DCF-DA dye-based fluorescence assay. Type of data set: functional, cell-based. In outline: as §2
Data set [19] concerns Cortical neurone. As to the kind of experiment: Neuroprotective activity against glutamate-induced neuronal damage in rat cortical neurons assessed as decrease in formation of superoxide anions preincubated for 2 hrs followed by glutamate challenge measured after 12 hrs by DHE dye-based fluorescence assay. Type of data set: functional, cell-based. The gist of the method: as §2

In data set [20] the test system is Cortical neurone. As to the kind of experiment: Neuroprotective activity against glutamate-induced neuronal damage in rat cortical neurons assessed as increase in cell viability preincubated for 2 hrs followed by glutamate challenge measured after 24 hrs by […]/propidium iodide staining-based inverted fluorescence microscopic method. Type of data set: functional. In outline:
as §3

For data set [21], the system named is Cortical neurone. Description: Neuroprotective activity in rat cortical neurons assessed as inhibition of glutamate-induced decrease in mitochondrial membrane potential at 5 to 45 uM preincubated for 2 hrs followed by glutamate challenge measured after 12 hrs by JC1 staining-based fluorescence assay. It counts as functional, cell-based. In outline: as §1
In data set [22] the test system is Cortical neurone. As to the kind of experiment: Neuroprotective activity against glutamate-induced neuronal damage in rat cortical neurons assessed as increase in cell viability preincubated for 2 hrs followed by glutamate challenge measured after 24 hrs by MTT assay. Type of data set: functional, cell-based. The gist of the method: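 Rat primary cortical neurons treated with compound for 2 h, then exposed to 200 μM glutamate for another 24 h without compound removal. Viability by MTT assay. Memantine 5 μM served as positive control.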

For data set [23], the system named is Cortical neurone. Description: Neuroprotective activity against glutamate-induced neuronal damage in rat cortical neurons assessed as decrease in formation of nitric oxide preincubated for 2 hrs followed by glutamate challenge measured after 12 hrs by DAF-FM dye-based fluorescence assay. It counts as functional, cell-based. The gist of the method: as §2

Consider `CC12CC3CC(N)(C1)CC(CCCO[N+](=O)[O-])(C3)C2` (stereo unspecified), for which, in data set [1], the EC50 was 39.8 µM. Moreover, the outcome in [2] was Active. Also, the Activity result in data set [3] is reported as “Toxic”.
For `NC12CC3CC(CCCO[N+](=O)[O-])(C1)CC(CCCO[N+](=O)[O-])(C3)C2`, the figures for the half-maximal effective concentration (EC50) in data set [1], in data set [4] and in data set [5] were 39.8 µM, 24.6 µM and 34.4 µM, respectively. Moreover, the Emax was found to be 97.7% in data set [4] and 95.4% in data set [5]. The Activity result in [3] is on record as “Toxic”. In addition, the result in data set [6] was Active.
Regarding `CC12CC3CC(N)(C1)CC(O[N+](=O)[O-])(C3)C2` (stereo unspecified), the EC50 in data set [1] amounted to 24.6 µM. In addition, in data set [2], the outcome was Active.
Regarding `CCCC12CC3CC(N)(C1)CC(CCCO[N+](=O)[O-])(C3)C2` (stereo unspecified), in [1], the half-maximal effective concentration (EC50) stood at 57.6 µM. Also, the result in data set [2] was Active. Moreover, the Activity result in data set [3] is given as “Toxic”.
In the case of `CCC12CC3CC(N)(C1)CC(CC(C)O[N+](=O)[O-])(C3)C2` (stereo unspecified), the EC50 in data set [1] turned out to be 58.4 µM. Also, the outcome in [2] was Active. Besides, the Activity entry in data set [3] was “Toxic”.
For `CC(CC12CC3CC(N)(C1)CC(CC(C)O[N+](=O)[O-])(C3)C2)O[N+](=O)[O-]` (stereo unspecified), in that order: 43 µM, “Active” and “Toxic”.
Take `CC12CC3CC(C)(C1)CC(N)(C3)C2` [MEMANTINE]: the inhibition entry in data set [7] is “Active”. Also, the outcome in data set [8], in data set [9], in data set [10], in [11], in [12] and in data set [13] was Active. Also, the outcome in [14] and in data set [6] was Active. Further, the EC50 in data set [1] amounted to 2.48 µM.
Consider `CC12CC3CC(N)(C1)CC(CO[N+](=O)[O-])(C3)C2` (stereo unspecified), for which the EC50 in data set [1] was 25.2 µM. The outcome in data set [2] was Active.
Regarding `NC12CC3CC(CCO[N+](=O)[O-])(C1)CC(CCO[N+](=O)[O-])(C3)C2`, the half-maximal effective concentration (EC50) in [1] stood at 25.9 µM; in data set [4] it was 36 µM; in [5], 57.1 µM. Also, the result in [2] was Active. Also, the Emax in [4] came out at 102%; in [5], 99.4%. Besides, the Activity entry in [3] is listed as “Toxic”.
For the compound `CC(CO[N+](=O)[O-])CC12CC3CC(N)(C1)CC(CC(C)CO[N+](=O)[O-])(C3)C2` (stereo unspecified), the EC50 was 53.2 µM in [1], 32 µM in data set [4] and 36.5 µM in [5]. In addition, the maximum response (Emax) in [4] stood at 100%; in [5] it was 95.8%. The Activity entry in data set [3] was “Toxic”. Besides, the result in [6] was Active.
On to `CCC12CC3CC(N)(C1)CC(O[N+](=O)[O-])(C3)C2` (stereo unspecified), for which the half-maximal effective concentration (EC50) in data set [1] came out at 15.4 µM; in data set [5], 146 µM. Further, the Emax was 39.5% in data set [4] and 42% in data set [5]. Also, the outcome in data set [6] was Active.
Turning to `CCC12CC3CC(N)(C1)CC(CO[N+](=O)[O-])(C3)C2` (stereo unspecified), the Activity result in [15], in [16], in data set [18], in data set [19], in data set [20] and in [22] was “Dose-dependent effect” each time. The Activity result in [23] is “Dose-dependent effect”. Also, the outcome in [17] and in data set [6] was Active. In addition, the EC50 in [1] was 10.7 µM; in data set [4], 46.4 µM; in data set [5] it was 50.6 µM. Besides, in data set [21], the inhibition result is “Active”. Besides, the Emax in [4] was determined as 101%; in data set [5], 98.2%.
Regarding `CCCC12CC3CC(N)(C1)CC(O[N+](=O)[O-])(C3)C2` (stereo unspecified), the EC50 in [1] came out at 17.1 µM; in [5] it was 94.8 µM. Besides, the maximal effect (Emax) in data set [4] is 52%; in data set [5], 61.7%. Besides, the result in [6] was Active.
For the compound `NC12CC3CC(CO[N+](=O)[O-])(C1)CC(CO[N+](=O)[O-])(C3)C2`, the results for the concentration for a half-maximal effect (EC50) in data set [1], in data set [4] and in data set [5] were 18.9 µM, 55 µM and 62.8 µM, respectively. Moreover, the figures for the maximal effect (Emax) in [4] and in data set [5] were 96.8% and 90.5%, respectively. In addition, in [6], the result was Active.
For the compound `CCC12CC3CC(N)(C1)CC(CC(C)CO[N+](=O)[O-])(C3)C2` (stereo unspecified), in [1], the EC50 stood at 55.2 µM. For the same compound, the result in [2] was Active. Besides, the Activity entry in data set [3] is given as “Toxic”.
As for `CCC12CC3CC(N)(C1)CC(CCCO[N+](=O)[O-])(C3)C2` (stereo unspecified), the figures for the concentration for a half-maximal effect (EC50) in [1], in data set [4] and in data set [5] were 35.2 µM, 24.4 µM and 26.9 µM, respectively. Moreover, the results for the Emax in data set [4] and in data set [5] were 95% and 89.8%, respectively. Further, the Activity result in [3] is listed as “Toxic”. The outcome in [6] was Active.
Regarding `CCCC12CC3CC(N)(C1)CC(CO[N+](=O)[O-])(C3)C2` (stereo unspecified), in data set [1], the half-maximal effective concentration (EC50) was 38.1 µM. The outcome in [2] was Active. The Activity result in data set [3] is on record as “Toxic”.

Usually EC50 stands for the midpoint of the concentration-response curve. One may read the Emax as the maximal effect, on the per cent scale that the assay sets.
